# Rows were chosen to be rich in hits. Some 2.6% of all compounds tested hit in one or more screens of this group.
# SENP6 inh – SENP6 protease inhibitors, primary screen, biochemical, luminescence, uHTS. Sentrin-specific protease 6 (Homo sapiens), Q9GZR1. Recombinant SENP6 catalytic domain, aminoluciferin luminescence. inhibition, % at 10 µM. 1.8% of 330,000 active. AID 2599, 2010;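 active = inhibition above about 50% at the single tested dose, limit read from the data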;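 note: plate controls were DMSO wells with enzyme for no effect and DMSO wells lacking enzyme for full effect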
# SENP7 inh – SENP7 protease inhibitors, primary screen, biochemical, luminescence, uHTS | recombinant SENP7, Z-RLRGG-aminoluciferin luminescence, 40 min | inhibition, % at 5 µM | Sentrin-specific protease 7 (Homo sapiens), Q9BQF6 | 1.5% of 330,000 active;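 active = inhibition above about 50% at the single test dose, limit read from the data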;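 note: plate controls were DMSO with enzyme for no effect and no enzyme buffer wells for full effect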
# Target sequence (Q9BQF6 706-1050 limits assumed): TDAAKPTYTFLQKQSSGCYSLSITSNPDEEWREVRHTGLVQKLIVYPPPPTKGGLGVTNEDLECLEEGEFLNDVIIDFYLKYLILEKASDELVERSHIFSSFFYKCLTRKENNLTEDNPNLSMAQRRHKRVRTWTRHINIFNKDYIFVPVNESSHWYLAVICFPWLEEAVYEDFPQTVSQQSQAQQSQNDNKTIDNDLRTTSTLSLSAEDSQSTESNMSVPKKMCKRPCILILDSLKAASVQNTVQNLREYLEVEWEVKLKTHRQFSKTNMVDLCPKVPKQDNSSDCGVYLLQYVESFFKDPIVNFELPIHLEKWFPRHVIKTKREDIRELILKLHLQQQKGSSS
# SENP8 block-1 – human SENP8 protease inhibitors, primary screen, biochemical, fluorescence, Nedd8 protein substrate, uHTS. Sentrin-specific protease 8 (Homo sapiens), Q96LD8. recombinant SENP8. inhibition, % at 20 µM. 0.64% of 360,000 active; in the data active = inhibition mostly above about 40%, no sharp cut-off; inactive = mostly below about 27%
# SENP8 block-2 – SENP8 protease inhibitors, primary screen, biochemical, luminescence; Sentrin-specific protease 8 (Homo sapiens), Q96LD8; purified SENP8, Z-RLRGG-aminoluciferin cleavage; inhibition, % at 10 µM; 1.2% of 330,000 active; AID 2540, 2010; in the data active = inhibition above about 50%
# SENP1 FRET inh – human SENP1 catalytic domain inhibitors, primary screen, biochemical, FRET, uHTS | Sentrin-specific protease 1 (Homo sapiens), Q9P0U3 | recombinant SENP1 catalytic domain, CyPet-SUMO1-YPet FRET cleavage | inhibition, % at 10 µM | 0.21% of 360,000 active;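 active = inhibition at least 30% at 10 µM, raw YFP signal under a set limit, fluorescence ratio 0.5 to 1.5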;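 note: 0% = enzyme with DMSO and 100% = no enzyme wells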
#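 Controls: no-enzyme wells low, DMSO-plus-enzyme wells high control. Test system: human recombinant His6-tagged SENP1 catalytic domain enzyme. Reagent: SFCypet-SUMO1-SFYpet FRET protein substrate, 25 nM final. Doses: one dose per compound, 10 µM, 0.5% DMSO. Detection: FRET, CFP and YFP emission. Timing: 50 min reaction at room temperature.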
# Platelet DG rel – inhibitors of platelet dense granule secretion, primary screen, cell-based, MLPCN, human platelets. 0.22% of 300,000 active. human platelet-rich plasma, SFLLRN dense granule ATP release, luminescence. inhibition, %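 (compounds screened at 7.5 µM in platelet-rich plasma)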;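 active = mean replicate score, as percent of positive control, at or above 50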
# SENP8 confirm – SENP8 protease inhibitors, retest, confirmation, biochemical, luminescence, single concentration. shares compounds with SENP7 inh. Recombinant SENP8, Z-RLRGG-aminoluciferin luminescence, 60 min. 40% of 6,200 active. AID 488912, 2010. inhibition, % at 12.5 µM;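 active = mean inhibition across replicates above about 50%, limit read from the data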
# SENP6 conf – SENP6 protease inhibitors, confirmation, biochemical, luminescence, single concentration; shares compounds with SENP7 inh; recombinant SENP6, Z-RLRGG-aminoluciferin luminescence; inhibition, % at 12.5 µM; 58% of 6,200 active
# SENP7 confirm – SENP7 protease inhibitors, retest, confirmation, biochemical, luminescence, single concentration | shares compounds with SENP7 inh | recombinant SENP7, Z-RLRGG-aminoluciferin luminescence, 40 min | inhibition, % at 12.5 µM | 69% of 6,200 active | AID 488917, 2010
# Casp3 select – caspase-3 protease inhibitors, confirmation, selectivity assay for SENP inhibitor project, biochemical, single concentration | inhibition, % at 12.5 µM | AID 488918, 2010 | purified caspase-3, Z-DEVD-aminoluciferin luminescence, 60 min | 60% of 6,200 active | shares compounds with SENP7 inh;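 active = mean inhibition above about 50%, limit read from the data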;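 note: plate controls were enzyme with DMSO for no effect and wells without caspase-3 for full effect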
# Luc interf – counter-screen for SENP inhibitors: luminescence interference; Pre-incubated SENP8/Z-RLRGG-aminoluciferin, luciferase luminescence interference; inhibition, % at 12.5 µM; AID 488919; shares compounds with SENP7 inh; 39% of 6,200 active;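 active = mean inhibition above about 50% when retested at one dose, limit read from the data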;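 note: plate controls were DMSO wells with completed reaction for no effect and substrate without enzyme for full effect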
# The depositor's hits bear a star; . = no result shown.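 Rule for the calls, unless noted: active = mean inhibition above about 50% in the one-dose retest (limit read from the data); inactive = the rest.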
SMILES,SENP6 inh,SENP7 inh,SENP8 block-1,SENP8 block-2,SENP1 FRET inh,Platelet DG rel,SENP8 confirm,SENP6 conf,SENP7 confirm,Casp3 select,Luc interf
Cc1cc(C)c2c(N)c(-c3nc4ccccc4[nH]3)sc2n1,-8.2,0.9,-484.6,-4.3,6.4,-0.9,.,.,.,.,.
O=C(Nc1cccc(Oc2c(F)c(F)c(F)c(F)c2F)c1)N1C[C@@H]2C[C@@H](C1)c1cccc(=O)n1C2,-22.3,-2.5,7.6,-5.3,-2.1,-1.6,.,.,.,.,.
O=C(CN1C(=O)NC2(CCCCCCC2)C1=O)NCc1ccccc1,-10.9,-3.4,-4.8,7.4,1.3,.,.,.,.,.,.
Cc1ccc(NC(=O)c2ccn(C)n2)c(Br)c1,60.8*,44.0,18.0,42.3,3.1,21.4,46.6,41.9,80.6*,68.3*,61.2*
O=C(c1cc(-c2ccccc2Cl)on1)N1CCCC1,72.4*,62.7*,9.1,56.6*,1.5,-2.6,8.9,63.8*,90.1*,78.5*,66.1*
Cc1cccc(NCc2nc3ccccc3n2Cc2ccccc2)c1,57.9*,27.2,-0.7,22.7,3.1,-1.8,29.4,26.3,57.9*,25.4,34.8
S=c1nc(-c2ccccc2)oc2c1CCCC2,92.1*,88.1*,20.1,74.7*,-0.6,-2.4,35.6,48.3,62.6*,41.0,54.2*
CCC(C)c1ccc(OCc2ccc(C(=O)O)o2)cc1 (stereo not drawn),95.5*,79.8*,13.5,94.2*,2.2,-0.9,3.1,98.3*,102.3*,47.8,97.5*
CCCCn1nnnc1C(c1ccccc1)N1CCN(c2ncccc2C(F)(F)F)CC1 (stereo not drawn),.,.,10.8,.,-0.3,.,.,.,.,.,.
N/C(=N\OC(=O)c1ccc(Cl)cc1)c1nonc1N,97.2*,99.5*,0.2,94.2*,3.4,23.6,98.0*,99.6*,103.1*,98.1*,95.3*
Cc1ccccc1-c1nc2cc(N)ccc2o1,71.6*,74.2*,-264.2,59.9*,-25.6,0.6,9.1,8.6,-3.0,0.3,0.9
CCOc1ccc(NC(=S)N2CCC(C(=O)c3ccc(OC)cc3)CC2)cc1,.,.,13.7,.,2.2,.,.,.,.,.,.
CC(C)(C)NC(=O)C1c2ccccc2OCC(=O)N1Cc1ccco1 (stereo not drawn),.,.,9.9,.,1.9,.,.,.,.,.,.
O=C(Nc1ccc2ccccc2n1)C1CCCCC1,59.7*,73.6*,13.7,48.5,0.7,-0.3,61.4*,58.5*,88.4*,74.1*,67.9*
CCOC(=O)c1csc(NC(=O)CSc2nnnn2-c2ccc(OC)c(OC)c2)n1,6.1,0.0,24.2,-5.4,1.9,-7.8,.,.,.,.,.
CCCCN1C(=O)/C(=C/C=C2\N(C)c3ccccc3C2(C)C)SC1=S,-1.1,0.5,.,-3.8,.,4.7,.,.,.,.,.
Cc1ccc2c(c1)-c1c(ssc1=S)C(C)(C)N2C(=O)c1ccco1,-14.7,-1.5,37.8,-2.2,-0.8,-8.3,.,.,.,.,.
